Reference: ChEMBL document CHEMBL4190216, “Asymmetric 1,5-diarylpenta-1,4-dien-3-ones: Antiproliferative activity in prostate epithelial cell models and pharmacokinetic studies” (Eur J Med Chem, 2017)

How the values were obtained:
[1] = test system: PC-3; assay: Induction of apoptosis in human PC3 cells assessed as viable cells at 30 uM after 16 hrs by F2N12S/CYTOX AADvanced double staining-based flow cytometric method (reference value: 95%); assay type: functional; details: PC-3, 16 h, read-out: Activity
[2] = Plasma concentration in Sprague-Dawley rat at 10 mg/kg administered via oral gavage measured at 6 hrs by HPLC-MS/MS analysis; assay type: ADME, organism-based
[3] = test system: PC-3; assay: Induction of apoptosis in human PC3 cells assessed as early apoptotic cells at 40 uM after 16 hrs by F2N12S/CYTOX AADvanced double staining-based flow cytometric method (reference value: 2%); assay type: functional
[4] = test system: PC-3; assay: Cell cycle arrest in human PC3 cells assessed as accumulation at G2 phase at 5 uM after 24 hrs by propidium iodide staining-based flow cytometric method (reference value: 24%); assay type: functional
[5] = test system: PC-3; assay: Induction of apoptosis in human PC3 cells assessed as late apoptotic/necrotic cells at 15 uM after 16 hrs by F2N12S/CYTOX AADvanced double staining-based flow cytometric method (reference value: 3%); assay type: functional
[6] = Retention time of the compound; assay type: physicochemical
[7] = Plasma concentration in Sprague-Dawley rat at 10 mg/kg administered via oral gavage measured at 3 hrs by HPLC-MS/MS analysis; assay type: ADME, organism-based
[8] = test system: PC-3; assay: Induction of apoptosis in human PC3 cells assessed as viable cells at 20 uM after 16 hrs by F2N12S/CYTOX AADvanced double staining-based flow cytometric method (reference value: 95%); assay type: functional; details: PC-3, 16 h, read-out: Activity
[9] = test system: PC-3; assay: Induction of apoptosis in human PC3 cells assessed as late apoptotic/necrotic cells at 10 uM after 16 hrs by F2N12S/CYTOX AADvanced double staining-based flow cytometric method (reference value: 3%); assay type: functional
[10] = test system: VCaP; assay: Antiproliferative activity against human VCaP cells expressing androgen receptor splice variants assessed as decrease in cell viability after 5 days by trypan blue exclusion assay; assay type: functional, cell-based; details: 120 h
[11] = test system: PC-3; assay: Induction of apoptosis in human PC3 cells assessed as early apoptotic cells at 15 uM after 16 hrs by F2N12S/CYTOX AADvanced double staining-based flow cytometric method (reference value: 2%); assay type: functional
[12] = test system: PC-3; assay: Induction of apoptosis in human PC3 cells assessed as early apoptotic cells at 30 uM after 16 hrs by F2N12S/CYTOX AADvanced double staining-based flow cytometric method (reference value: 2%); assay type: functional
[13] = test system: LNCaP; assay: Antiproliferative activity against human LNCAP cells assessed as decrease in cell viability after 3 days by WST assay; assay type: functional, cell-based; details: 72 h
Method in brief: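 Cells were seeded at 3,200 per well. PC-3 and LNCaP were grown in RPMI-1640 and DU-145 in EMEM, each with 10% FBS and 1% penicillin/streptomycin, at 37 °C and 5% CO2. Cells were exposed for 3 days to at least five concentrations, with DMSO as vehicle control. WST-1 reagent was then added for 3 h at 37 °C and absorbance read at 430 nm. IC50 came from linear inhibition, averaged over triplicates.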

[14] = test system: PC-3; assay: Induction of apoptosis in human PC3 cells assessed as early apoptotic cells at 10 uM after 16 hrs by F2N12S/CYTOX AADvanced double staining-based flow cytometric method (reference value: 2%); assay type: functional
[15] = test system: PC-3; assay: Induction of apoptosis in human PC3 cells assessed as early apoptotic cells at 20 uM after 16 hrs by F2N12S/CYTOX AADvanced double staining-based flow cytometric method (reference value: 2%); assay type: functional
[16] = test system: PC-3; assay: Cell cycle arrest in human PC3 cells assessed as accumulation at G0/G1 phase at 5 uM after 16 hrs by propidium iodide staining-based flow cytometric method (reference value: 51 to 52%); assay type: functional

## CCC(C)n1ccnc1/C=C/C(=O)/C=C/c1sc(C)nc1C(F)(F)F (stereo unspecified)
[1]
  viability at 30 µM: 34%
[2]
  concentration at 6 h: 1940 ng/mL
[3]
  Activity: 25%
[4]
  Activity: 21%
[5]
  Activity: 33%
[6]
  Retention_time: 4.35 min
[7]
  concentration at 3 h: 672 ng/mL
[8]
  viability at 20 µM: 51%
[9]
  Activity: 37%
[10]
  IC50: 350 nM
[11]
  Activity: 13%
[12]
  Activity: 20%
[13]
  IC50: 220 nM
[14]
  Activity: 14%
[15]
  Activity: 26%
[16]
  Activity: 68%
